Reference: ChEMBL document CHEMBL4513216, “Probing the Open Global Health Chemical Diversity Library for Multistage-Active Starting Points for Next-Generation Antimalarials” (ACS Infect Dis, 2020)

Experiment: Toxicity liver stage against HepG2, at 10uM
Format: cell-based
Set-up: test concentration 10 uM, cell line HepG2-A16-CD81EGFP
Details: human, HepG2-A16-CD81EGFP cells; read-out: INHIBITION
In short: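 Uninfected HepG2-A16-CD81EGFP cells, 3 × 10^3 per well, 1536-well, plated on prespotted compound at 10 μM final, parasite-free screening media added to match infected plates; puromycin 10 μM positive, DMSO 0.5% negative; run in parallel with 48 h PbLuc assay at 37 °C, 5% CO2; viability by CellTiter-Glo luminescence, normalized to controls.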
Compound CC1=C(c2ccc(Cl)cc2)S(=O)(=O)N=C1N1CCc2ccccc21 has a cytotoxicity at 10 µM of -17.1%.
Work on COc1ccc(C2CC(=O)Oc3cc(C)[nH]c(=O)c32)c(OC)c1 (stereo unspecified) yielded a cytotoxicity at 10 µM of -3.4%.
Cn1cc(NC(=O)C2CC(=O)N(c3n[nH]c4cccc(F)c34)C2)cn1 (stereo unspecified) showed a cytotoxicity at 10 µM of 4.59%.
For Cc1noc(C)c1S(=O)(=O)N1CCC(Oc2ccccn2)CC1, the cytotoxicity at 10 µM was 0.67%.
Work on CC(C)(C)c1cc(=O)n2c(n1)SCC(C(=O)NCc1ccco1)C2 (stereo unspecified) yielded a cytotoxicity at 10 µM of -15.1%.
Compound Cc1nc(N2CCOCC2)nc(C)c1NC(=O)c1ccco1 has a cytotoxicity at 10 µM of 1.9%.
With CCS(=O)(=O)N1CCC2(CN(c3cc(OC)ncn3)C2)C1 the cytotoxicity at 10 µM was 0.325%.
O=C1[C@@H]2CCN(CC3CC3)C[C@@H]2OCCN1c1cccnc1 showed a cytotoxicity at 10 µM of 8.1%.
In the case of O=C(c1ncn2c1CNS(=O)(=O)c1ccccc1-2)N1CCOCC1, the cytotoxicity at 10 µM is reported as 8.28%.
In the case of CN(C)C(=O)N1CCCC2(CCN(Cc3ccncc3)C2)C1 (stereo unspecified), the cytotoxicity at 10 µM is reported as 7.61%.
O=c1cc(Cn2ccnc2)nc2n1CCCN(CC1CCOCC1)C2 showed a cytotoxicity at 10 µM of 12.7%.
With CCS(=O)(=O)N1CCO[C@H]2[C@H](OCC3CCCC3)CC[C@@H]21 the cytotoxicity at 10 µM was -9.6%.
Compound CCN1CCC2(CC1)CC(Nc1ncccn1)CO2 (stereo unspecified) has a cytotoxicity at 10 µM of -21.6%.
In the case of CCNc1nc(N(C)C)nc(-n2cnc(SC)n2)n1, the cytotoxicity at 10 µM is reported as 2.22%.
Work on CC(C(=O)N1CCOCC1)n1cc(Br)cn1 (stereo unspecified) yielded a cytotoxicity at 10 µM of 14.1%.
Cc1ccc(CN2CCN(CC(=O)Nc3ccc4nsnc4c3)CC2)o1 gave a cytotoxicity at 10 µM of -17.5%.
Cn1nc(C(=O)NCc2ccccc2C(F)(F)F)c2c1CCS(=O)(=O)C2 showed a cytotoxicity at 10 µM of 5.37%.
Work on CCCc1nc(NCC(=O)N2CCOCC2)c2c(n1)c(C)nn2CC yielded a cytotoxicity at 10 µM of 12.2%.
For COc1ccc(C2=NOC(CC#N)C2)cc1 (stereo unspecified), the cytotoxicity at 10 µM was 1.52%.
With O=C(O)c1cnc(N2CCC(O)CC2)nc1COc1ccc(F)cc1 the cytotoxicity at 10 µM was -7.52%.
CC(C)C(=O)NC(Cc1cc(N(C)C)nc(C2CC2)n1)c1ccccc1 (stereo unspecified) gave a cytotoxicity at 10 µM of 3.37%.
In the case of Cc1ocnc1C(=O)N(C)[C@@H]1CC[C@@H](n2ccnc2C)[C@@H]1O, the cytotoxicity at 10 µM is reported as 0.642%.
With COc1cc(OC)cc(C(=O)N2CCOCC2c2[nH]ncc2C)c1 (stereo unspecified) the cytotoxicity at 10 µM was 7.83%.
COc1ccc(CC(=O)N2CCCC2c2nc(C)c(C)c(O)n2)cc1 (stereo unspecified) gave a cytotoxicity at 10 µM of -17.7%.
For Cc1nc2ccc(C(=O)N3C[C@@H](O)[C@H](N4CCN(C)CC4)C3)cc2[nH]1, the cytotoxicity at 10 µM was -27.5%.
Compound CCCN(C(=O)c1ccncc1)c1nc2c(s1)CCc1c-2cnn1C has a cytotoxicity at 10 µM of -14.6%.
In the case of Cc1nc2c(c(=O)[nH]1)CCN(C(=O)c1cccc3nccnc13)C2, the cytotoxicity at 10 µM is reported as -16.8%.
O=C(c1cccnc1)N1CCc2c(nc(N3CCCC3)[nH]c2=O)C1 showed a cytotoxicity at 10 µM of 4.51%.
With CCCC(=O)NCCc1cc(N2CCN(C(C)=O)CC2)nc(C2CC2)n1 the cytotoxicity at 10 µM was -28.2%.
Work on Cc1cccc(Nc2nccnc2C2CCCN2CC(=O)N(C)C)n1 (stereo unspecified) yielded a cytotoxicity at 10 µM of -5.28%.
FC(F)(F)Cn1nnnc1SCCN1CCCCC1 gave a cytotoxicity at 10 µM of -61.4%.
CN(Cc1cc(Br)cs1)Cc1nnsc1Cl showed a cytotoxicity at 10 µM of -7.38%.
Compound COCCCN1Cc2cccc(NC(=O)c3cc(F)cc(F)c3)c2C1 has a cytotoxicity at 10 µM of 2.28%.
Cc1ccc(CNC(CCO)C2CCCCC2)nc1 (stereo unspecified) gave a cytotoxicity at 10 µM of -37.4%.
Compound Cc1ncccc1CNC(CCO)C1CCCCC1 (stereo unspecified) has a cytotoxicity at 10 µM of -41.8%.
COc1ccc(C(=O)NC2CCN(c3ncccn3)CC2)cc1F showed a cytotoxicity at 10 µM of -17.8%.
COC(=O)N1CCCC(C(=O)Nc2ccccc2CN2CCCC2)C1 (stereo unspecified) showed a cytotoxicity at 10 µM of -9.07%.
With CCOC(=O)NC(CNC(=O)c1cccc(C)n1)CC(C)C (stereo unspecified) the cytotoxicity at 10 µM was 6.17%.
Cc1n[nH]c(C2CN(C(=O)c3ccc4c(c3)CCCC4)CCO2)n1 (stereo unspecified) gave a cytotoxicity at 10 µM of -10.8%.
Compound CN1N=C(C(=O)N(Cc2ccco2)C2CCCC2)CCC1=O has a cytotoxicity at 10 µM of -144%.
With CCc1nccn1C1CCCN(C(=O)c2ccc(N(C)C)nn2)C1 (stereo unspecified) the cytotoxicity at 10 µM was 3.19%.
In the case of Cc1n[nH]c(C)c1NC(=O)C1CCCN(C(=O)NCC(C)C)C1 (stereo unspecified), the cytotoxicity at 10 µM is reported as 11%.
Compound Cc1noc(C)c1CC(=O)NCC(C)N1CCOCC1 (stereo unspecified) has a cytotoxicity at 10 µM of -52%.
With O=C(Cc1ccccc1Cl)Nc1ccn(CCN2CCOCC2)n1 the cytotoxicity at 10 µM was -5.44%.
Cc1cc(CCC(=O)NCc2nccn2C)ccc1Br gave a cytotoxicity at 10 µM of 2.95%.
In the case of O=C(CN(CC(O)c1ccc(F)cc1)C1CC1)NC(C1CC1)C1CC1 (stereo unspecified), the cytotoxicity at 10 µM is reported as 11.8%.
In the case of O=C(Nc1ccccc1)c1ccc(NCc2ccccc2CO)nn1, the cytotoxicity at 10 µM is reported as 4.34%.
CC(C)c1noc(CCNC(=O)N2CCN(c3cccs3)CC2)n1 showed a cytotoxicity at 10 µM of -5.37%.
Work on COCC(C)NC(=O)CSc1ccc(F)c(Cl)c1 (stereo unspecified) yielded a cytotoxicity at 10 µM of -48%.
O=S(=O)(Cc1ccc(F)cc1F)NCCOc1cccnc1 gave a cytotoxicity at 10 µM of -45.9%.
With CN(Cc1cnccn1)c1cncc(Br)c1 the cytotoxicity at 10 µM was -8.46%.
OC(CNC1CCOCC1)c1cccc(OCc2ccccc2)c1 (stereo unspecified) gave a cytotoxicity at 10 µM of -10.3%.
Work on O=C(c1ccco1)N1CCCC2(C1)CN(c1nncs1)CCO2 (stereo unspecified) yielded a cytotoxicity at 10 µM of -99.3%.
For COc1cc(N2CCC3(CC2)CN(S(C)(=O)=O)c2ccccc23)ncn1, the cytotoxicity at 10 µM was 12.8%.
With O=C(C1CCOC1)N1CCC2(CCN(Cc3nccs3)C2)CC1 (stereo unspecified) the cytotoxicity at 10 µM was -74.8%.
With Cn1nc(CN2CCCCC2)c2c1CN(C(=O)c1ccccc1)C2 the cytotoxicity at 10 µM was 4.83%.
